In ChEMBL document CHEMBL4765273 (Eur J Med Chem, 2020):

Columns and labels:
Influenza A virus [1] = experiment: Antiviral activity against Influenza A virus (A/goose/Guangdong/SH7/2013(H5N1)) group-1 infected in chicken embryo fibroblast assessed as reduction in viral infection preincubated for 1 hrs followed by fibroblast infection and measured after 72 hrs by hemagglutination titre method; format: functional, organism-based
Influenza A virus [2] = experiment: Antiviral activity against Influenza A virus (A/Duck/Guangdong/674/2014 (H5N6)) group-2 infected in chicken embryo fibroblast assessed as reduction in viral infection preincubated for 1 hrs followed by fibroblast infection and measured after 72 hrs by hemagglutination titre method; format: functional, organism-based
Influenza A virus [3] = experiment: Antiviral activity against Influenza A virus (A/goose/Jiangsu/1306/2014 (H5N8)) group-1 infected in chicken embryo fibroblast assessed as reduction in viral infection preincubated for 1 hrs followed by fibroblast infection and measured after 72 hrs by hemagglutination titre method; format: functional, organism-based
Influenza A virus [4] = experiment: Antiviral activity against Influenza A virus (A/chicken/Hebei/LZF/ 2014(H5N2)) group-2 infected in chicken embryo fibroblast assessed as reduction in viral infection preincubated for 1 hrs followed by fibroblast infection and measured after 72 hrs by hemagglutination titre method; format: functional, organism-based
[5] = Cytotoxicity against chicken embryo fibroblast assessed as reduction in cell viability after 48 hrs by CCK8 assay; parameters: species or system Gallus gallus; settings: chicken embryo fibroblasts
Procedure, shortened: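 Chicken embryo fibroblasts (1×10^5 cells/mL) were cultured 24 h at 37°C, 5% CO2, washed with serum-free DMEM, then exposed to 2-fold serial compound dilutions in 1% FBS DMEM for 48 h. CCK-8 in 1% FBS DMEM was added for 90 min and absorbance read at 450 nm. CC50 was obtained by curve fitting. Blank and cell controls were included.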

CCC(CC)O[C@@H]1C=C(C(=O)O)C[C@H](NS(=O)(=O)c2ccccc2)[C@H]1NC(C)=O
IC50 (Influenza A virus [1]): > 10 µM | IC50 (Influenza A virus [2]): > 10 µM | IC50 (Influenza A virus [3]): 4.82 µM | IC50 (Influenza A virus [4]): > 10 µM | CC50 at 48 h [5]: > 200 µM

CCC(CC)O[C@@H]1C=C(C(=O)O)C[C@H](NC/C=C/c2ccc(N(C)C)cc2)[C@H]1NC(C)=O
IC50 (Influenza A virus [1]): 1.29 µM | IC50 (Influenza A virus [2]): 2.78 µM | IC50 (Influenza A virus [3]): 0.88 µM | IC50 (Influenza A virus [4]): 0.065 µM | CC50 at 48 h [5]: > 200 µM

CCC(CC)O[C@@H]1C=C(C(=O)O)C[C@H](NS(=O)(=O)c2ccc(C)cc2)[C@H]1NC(C)=O
IC50 (Influenza A virus [1]): > 10 µM | IC50 (Influenza A virus [2]): > 10 µM | IC50 (Influenza A virus [3]): 3.12 µM | IC50 (Influenza A virus [4]): > 10 µM | CC50 at 48 h [5]: > 200 µM

CCC(CC)O[C@@H]1C=C(C(=O)O)C[C@H](NCc2cccc([N+](=O)[O-])c2)[C@H]1NC(C)=O
IC50 (Influenza A virus [1]): > 10 µM | IC50 (Influenza A virus [2]): 2.16 µM | IC50 (Influenza A virus [3]): 0.7 µM | IC50 (Influenza A virus [4]): 0.24 µM | CC50 at 48 h [5]: > 200 µM

CCC(CC)O[C@@H]1C=C(C(=O)O)C[C@H](NCc2ccc([N+](=O)[O-])cc2)[C@H]1NC(C)=O
IC50 (Influenza A virus [1]): > 10 µM | IC50 (Influenza A virus [2]): 2.16 µM | IC50 (Influenza A virus [3]): 0.42 µM | IC50 (Influenza A virus [4]): 0.21 µM | CC50 at 48 h [5]: > 200 µM

CCC(CC)O[C@@H]1C=C(C(=O)O)C[C@H](NCc2ccc(F)cc2)[C@H]1NC(C)=O
IC50 (Influenza A virus [1]): > 10 µM | IC50 (Influenza A virus [2]): 4.57 µM | IC50 (Influenza A virus [3]): 0.52 µM | IC50 (Influenza A virus [4]): 0.11 µM | CC50 at 48 h [5]: > 200 µM

CCC(CC)O[C@@H]1C=C(C(=O)O)C[C@H](NS(=O)(=O)c2ccc(-c3ccccc3)cc2)[C@H]1NC(C)=O
IC50 (Influenza A virus [1]): > 10 µM | IC50 (Influenza A virus [2]): > 10 µM | IC50 (Influenza A virus [3]): 6.79 µM | IC50 (Influenza A virus [4]): > 10 µM | CC50 at 48 h [5]: > 200 µM

CCC(CC)O[C@@H]1C=C(C(=O)O)C[C@H](NS(=O)(=O)c2ccc3ccccc3c2)[C@H]1NC(C)=O
IC50 (Influenza A virus [1]): > 10 µM | IC50 (Influenza A virus [2]): > 10 µM | IC50 (Influenza A virus [3]): 3.23 µM | IC50 (Influenza A virus [4]): > 10 µM | CC50 at 48 h [5]: > 200 µM

CCC(CC)O[C@@H]1C=C(C(=O)O)C[C@H](NCc2ccc(-c3cccs3)s2)[C@H]1NC(C)=O
IC50 (Influenza A virus [1]): > 10 µM | IC50 (Influenza A virus [2]): 7.12 µM | IC50 (Influenza A virus [3]): 0.072 µM | IC50 (Influenza A virus [4]): 0.083 µM | CC50 at 48 h [5]: > 200 µM

CCC(CC)O[C@@H]1C=C(C(=O)O)C[C@H](NCc2cccc(-c3ccsc3)c2)[C@H]1NC(C)=O
IC50 (Influenza A virus [2]): 2.62 µM | IC50 (Influenza A virus [3]): 0.056 µM | IC50 (Influenza A virus [4]): 0.07 µM | CC50 at 48 h [5]: > 200 µM

CCC(CC)O[C@@H]1C=C(C(=O)O)C[C@H](N(Cc2ccsc2)Cc2ccsc2)[C@H]1NC(C)=O
IC50 (Influenza A virus [1]): > 10 µM | IC50 (Influenza A virus [2]): 3.03 µM | IC50 (Influenza A virus [3]): 0.88 µM | IC50 (Influenza A virus [4]): 0.15 µM | CC50 at 48 h [5]: > 200 µM

CCC(CC)O[C@@H]1C=C(C(=O)O)C[C@H](NCc2ccc(Br)cc2)[C@H]1NC(C)=O
IC50 (Influenza A virus [1]): 2.53 µM | IC50 (Influenza A virus [2]): 1.99 µM | IC50 (Influenza A virus [4]): 0.11 µM | CC50 at 48 h [5]: > 200 µM

CCC(CC)O[C@@H]1C=C(C(=O)O)C[C@H](NC(=O)c2ccccc2)[C@H]1NC(C)=O
IC50 (Influenza A virus [1]): > 10 µM | IC50 (Influenza A virus [2]): > 10 µM | IC50 (Influenza A virus [3]): > 10 µM | IC50 (Influenza A virus [4]): > 10 µM | CC50 at 48 h [5]: > 200 µM

CCC(CC)O[C@@H]1C=C(C(=O)O)C[C@H](NC(=O)/C=C/c2ccccc2)[C@H]1NC(C)=O
IC50 (Influenza A virus [1]): > 10 µM | IC50 (Influenza A virus [2]): > 10 µM | IC50 (Influenza A virus [3]): 5.32 µM | IC50 (Influenza A virus [4]): > 10 µM | CC50 at 48 h [5]: > 200 µM

CCC(CC)O[C@@H]1C=C(C(=O)O)C[C@H](NCc2ccsc2)[C@H]1NC(C)=O
IC50 (Influenza A virus [1]): > 10 µM | IC50 (Influenza A virus [2]): 3.58 µM | IC50 (Influenza A virus [3]): 0.081 µM | IC50 (Influenza A virus [4]): 0.13 µM | CC50 at 48 h [5]: > 200 µM

CCC(CC)O[C@@H]1C=C(C(=O)O)C[C@H](NS(=O)(=O)c2ccc(-c3cccs3)cc2)[C@H]1NC(C)=O
IC50 (Influenza A virus [1]): 0.29 µM | IC50 (Influenza A virus [2]): 2.39 µM | IC50 (Influenza A virus [3]): 0.053 µM | IC50 (Influenza A virus [4]): 0.079 µM | CC50 at 48 h [5]: > 200 µM

CCC(CC)O[C@@H]1C=C(C(=O)O)C[C@H](NCc2cccc(F)c2)[C@H]1NC(C)=O
IC50 (Influenza A virus [1]): > 10 µM | IC50 (Influenza A virus [2]): 3.87 µM | IC50 (Influenza A virus [3]): 0.49 µM | IC50 (Influenza A virus [4]): 0.14 µM | CC50 at 48 h [5]: > 200 µM

CCC(CC)O[C@@H]1C=C(C(=O)O)C[C@H](NS(=O)(=O)c2ccc(F)cc2)[C@H]1NC(C)=O
IC50 (Influenza A virus [1]): > 10 µM | IC50 (Influenza A virus [2]): > 10 µM | IC50 (Influenza A virus [3]): 4.25 µM | IC50 (Influenza A virus [4]): > 10 µM | CC50 at 48 h [5]: > 200 µM

CCC(CC)O[C@@H]1C=C(C(=O)O)C[C@H](NC(=O)/C=C/c2cccc(C)c2)[C@H]1NC(C)=O
IC50 (Influenza A virus [1]): > 10 µM | IC50 (Influenza A virus [2]): > 10 µM | IC50 (Influenza A virus [3]): 4.37 µM | IC50 (Influenza A virus [4]): > 10 µM | CC50 at 48 h [5]: > 200 µM

CCC(CC)O[C@@H]1C=C(C(=O)O)C[C@H](NS(=O)(=O)c2ccc(Cl)cc2)[C@H]1NC(C)=O
IC50 (Influenza A virus [1]): > 10 µM | IC50 (Influenza A virus [2]): > 10 µM | IC50 (Influenza A virus [3]): 4.76 µM | IC50 (Influenza A virus [4]): > 10 µM | CC50 at 48 h [5]: > 200 µM

CCC(CC)O[C@@H]1C=C(C(=O)O)C[C@H](NCc2ncc(-c3ccccc3)s2)[C@H]1NC(C)=O
IC50 (Influenza A virus [1]): > 10 µM | IC50 (Influenza A virus [2]): 4.29 µM | IC50 (Influenza A virus [3]): 0.49 µM | IC50 (Influenza A virus [4]): 0.41 µM | CC50 at 48 h [5]: > 200 µM

NC(=O)c1ncn([C@@H]2O[C@H](CO)[C@@H](O)[C@H]2O)n1 [RIBAVIRIN]
IC50 (Influenza A virus [1]): 4.01 µM | IC50 (Influenza A virus [2]): 6.68 µM | IC50 (Influenza A virus [3]): 1.96 µM | IC50 (Influenza A virus [4]): > 10 µM | CC50 at 48 h [5]: > 200 µM

CCC(CC)O[C@@H]1C=C(C(=O)O)C[C@H](NCc2cccc(C(F)(F)F)c2)[C@H]1NC(C)=O
IC50 (Influenza A virus [1]): > 10 µM | IC50 (Influenza A virus [2]): 3.17 µM | IC50 (Influenza A virus [3]): 0.75 µM | IC50 (Influenza A virus [4]): 0.34 µM | CC50 at 48 h [5]: > 200 µM

CCC(CC)O[C@@H]1C=C(C(=O)O)C[C@H](NS(=O)(=O)c2ccc(C(C)(C)C)cc2)[C@H]1NC(C)=O
IC50 (Influenza A virus [1]): > 10 µM | IC50 (Influenza A virus [2]): > 10 µM | IC50 (Influenza A virus [4]): > 10 µM | CC50 at 48 h [5]: > 200 µM

CCC(CC)O[C@@H]1C=C(C(=O)O)C[C@H](NC(=O)c2ccc(-c3ccccc3)cc2)[C@H]1NC(C)=O
IC50 (Influenza A virus [1]): > 10 µM | IC50 (Influenza A virus [2]): > 10 µM | IC50 (Influenza A virus [3]): 3.54 µM | IC50 (Influenza A virus [4]): > 10 µM | CC50 at 48 h [5]: > 200 µM

CCC(CC)O[C@@H]1C=C(C(=O)O)C[C@H](NC(=O)/C=C/c2ccc(F)cc2)[C@H]1NC(C)=O
IC50 (Influenza A virus [1]): > 10 µM | IC50 (Influenza A virus [2]): > 10 µM | IC50 (Influenza A virus [3]): 5.16 µM | IC50 (Influenza A virus [4]): > 10 µM | CC50 at 48 h [5]: > 200 µM

CCC(CC)O[C@@H]1C=C(C(=O)O)C[C@H](NCc2ccc(C#N)cc2)[C@H]1NC(C)=O
IC50 (Influenza A virus [1]): > 10 µM | IC50 (Influenza A virus [2]): > 10 µM | IC50 (Influenza A virus [3]): 0.68 µM | CC50 at 48 h [5]: > 200 µM

CCC(CC)O[C@@H]1C=C(C(=O)O)C[C@H](NC(=O)/C=C/c2ccc(C)cc2)[C@H]1NC(C)=O
IC50 (Influenza A virus [1]): > 10 µM | IC50 (Influenza A virus [2]): > 10 µM | IC50 (Influenza A virus [3]): 4.76 µM | IC50 (Influenza A virus [4]): > 10 µM | CC50 at 48 h [5]: > 200 µM

CCC(CC)O[C@@H]1C=C(C(=O)O)C[C@H](NC(=O)/C=C/c2ccc(OC)cc2)[C@H]1NC(C)=O
IC50 (Influenza A virus [1]): > 10 µM | IC50 (Influenza A virus [2]): > 10 µM | IC50 (Influenza A virus [3]): 8.48 µM | IC50 (Influenza A virus [4]): > 10 µM | CC50 at 48 h [5]: > 200 µM

CCC(CC)O[C@@H]1C=C(C(=O)O)C[C@H](NC/C=C/c2ccc(OC)cc2)[C@H]1NC(C)=O
IC50 (Influenza A virus [1]): 7.56 µM | IC50 (Influenza A virus [2]): 4.07 µM | IC50 (Influenza A virus [3]): 0.64 µM | IC50 (Influenza A virus [4]): 0.21 µM | CC50 at 48 h [5]: > 200 µM
